We go through nine compounds from ChEMBL document CHEMBL3407346, “Design, synthesis, and biological evaluation of sulfonyl acrylonitriles as novel inhibitors of cancer metastasis and spread” (J Med Chem, 2015).

Series [1] is described as follows: Antimetastatic activity against human MIAPaCa2 cells xenografted in ip dosed Ncr-Nu/Nu mouse assessed as local recurrence administered on day 1, 3, 5, 7 and measured after 8 weeks by fluorescent imaging analysis (reference value: 60%). Format: functional, MIA PaCa-2. The gist of the method:
(§1)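 Orthotopic pancreatic model in male NCr-Nu/Nu nude mice, 6-8 wk old. 1×10⁶ RFP-expressing MiaPaCa-2 cells in soluble ECM were injected into the pancreatic tail. Tumour resected with distal pancreatectomy, with no residual disease confirmed by intraoperative RFP imaging. Compound or vehicle (4:1 PEG400:EtOH) given IP at surgery and on days 3, 5 and 7. Local and metastatic recurrence scored by fluorescent imaging after 8 weeks.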
(In general: In xenograft studies the graft and the host belong to different species.)

A short description of series [2]: Antimetastatic activity against human MIAPaCa2 cells xenografted in ip dosed Ncr-Nu/Nu mouse assessed as total recurrence administered on day 1, 3, 5, 7 and measured after 8 weeks by fluorescent imaging analysis (reference value: 67%). Format: functional, MIA PaCa-2. Put shortly:
as §1

Series [3] can be described thus: Cytotoxicity against human BxPC3 cells co-cultured with human mesothelial cells after 4 hrs by firefly luciferase assay relative to control. Format: functional, cell-based. The note with it: BXPC-3, 4 h. The gist of the method:
(§2)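 Luciferase-expressing cancer cells in suspension were treated with a series of compound concentrations or DMSO, overlaid on confluent human mesothelial monolayers for 4 h, and washed to remove non-adherent cells. Surviving adherent cells were read by luciferase luminescence relative to vehicle, and EC50 was derived from the concentration series.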

Series [4] relates to A2780. Description: Cytotoxicity against human A2780 cells co-cultured with human mesothelial cells after 4 hrs by firefly luciferase assay relative to control. It counts as functional, cell-based. The note with it: A2780, 4 h. The gist of the method: as §2
Series [5] is described as follows: Antitumor activity against human MIAPaCa2 cells xenografted in ip dosed Ncr-Nu/Nu mouse assessed as metastases administered on day 1, 3, 5, 7 and measured after 8 weeks by fluorescent imaging analysis (reference value: 40%). It counts as functional, MIA PaCa-2. Put shortly:
as §1

Series [6] in a line: Cytotoxicity against human SKOV3 cells co-cultured with human mesothelial cells at 10 uM after 4 hrs by firefly luciferase assay relative to control. Format: functional, SK-OV-3. The gist of the method: (§3)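 Co-culture of luciferase-transduced cancer cells (puromycin/G418-selected retroviral pLuc) with confluent human mesothelial monolayers. Suspended cancer cells plus 10 µM compound (final) or DMSO were overlaid for 4 h. Non-adherent cells were washed off and surviving adherent cells quantified by firefly luciferase luminescence. Efficacy = treated/DMSO luminescence ratio; mean±SEM, n=3.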

Series [7] has as its system A2780. Description: Cytotoxicity against human A2780 cells co-cultured with human mesothelial cells at 10 uM after 4 hrs by firefly luciferase assay relative to control. It counts as functional. Put shortly: as §3
The nature of series [8]: Cytotoxicity against human SU86 cells co-cultured with human mesothelial cells at 10 uM after 4 hrs by firefly luciferase assay relative to control. It counts as functional. Put shortly:
as §3

Series [9] in a line: Cytotoxicity against human SU86 cells co-cultured with human mesothelial cells after 4 hrs by firefly luciferase assay relative to control. It counts as functional, cell-based. The gist of the method: as §2
Series [10] can be described thus: Cytotoxicity against human BxPC3 cells co-cultured with human mesothelial cells at 10 uM after 4 hrs by firefly luciferase assay relative to control. It counts as functional, BXPC-3. The gist of the method: as §3
The nature of series [11]: Cytotoxicity against human SKOV3 cells co-cultured with human mesothelial cells after 4 hrs by firefly luciferase assay relative to control. It counts as functional, cell-based. The note with it: SK-OV-3, 4 h. The gist of the method: as §2
Series [12] can be described thus: Glutathione reactivity assessed as reduction in detectable GSH level by Ellman's reagent-based assay. The gist of the method:
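Glutathione was measured with a commercial kit per the manufacturer's instructions, with TNB production rate proportional to GSH. Cell-free GSH was tested with compounds, and HT-29 luciferase cell lysates were assayed after compound exposure.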
(In Ellman's method for cholinesterases, released thiocholine reacts with DTNB.)

A further series relates to HT-29. Description: Reduction of cellular GSH level in human HT-29 cells incubated for 30 mins followed by co-culturing with human mesothelial cells measured after 5 hrs by […]. Format: functional, cell-based.
The test system of series [13] is A2780. Description: Induction of apoptosis in human A2780 cells assessed as increased cellular levels of cleaved caspase 3 at 5 uM after 4 hrs by immunoblot analysis. It counts as functional, cell-based. The gist of the method: (§4)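 A2780 cells were suspended and allowed to adhere for 4 h with DMSO or test compound (5 µM in DMSO). Cells were collected and lysed, lysates normalised for total protein, and cleaved PARP and cleaved caspase 3 detected by immunoblot with actin as loading control. A sulfide analog served as negative control.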
(In western blotting, separated proteins are transferred to a membrane and probed.)

For a further series, the system named is SK-OV-3. Description: Inhibition of peritoneal carcinomatosis of human SKOV3 cells in athymic nu/nu mouse at 5 mg/kg, ip administered thrice a week for 14 days by luciferase reporter assay relative to vehicle-treated control. It counts as functional, organism-based. On the set-up: dose 5 mg/kg. The gist of the method: (§5)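 Athymic female nu/nu mice, 5 weeks old, received 5 mg/kg compound or vehicle (80% PEG400:20% ethanol) IP 4 h before IP injection of 1.5×10⁶ A2780-luc or 2×10⁶ SKOV3-luc cells, n=7 per arm. Dosing continued IP three times a week for 14 days. Tumour burden was imaged weekly by abdominal bioluminescence after IP D-luciferin/ketamine/xylazine; mean±SEM, unpaired t-test vs vehicle.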

In series [14] the test system is A2780. Description: Inhibition of peritoneal carcinomatosis of human A2780 cells in athymic nu/nu mouse at 5 mg/kg, ip administered thrice a week for 14 days by luciferase reporter assay relative to vehicle-treated control. It counts as functional, organism-based. Also on record: dose 5 mg/kg. The gist of the method: as §5
For series [15], the system named is A2780. Description: Induction of apoptosis in human A2780 cells assessed as increased cellular levels of cleaved PARP at 5 uM after 4 hrs by immunoblot analysis. It counts as functional, cell-based. Put shortly:
as §4

For series [16], the system named is Mus musculus. Description: Toxicity in athymic nu/nu mouse xenografted with human A2780 cells assessed as weight loss at 5 mg/kg, ip administered thrice a week for 14 days. It counts as organism-based. On the set-up: dose 5 mg/kg, route intraperitoneal. The note with it: in vivo, 336 h.
In series [17] the test system is Mus musculus. Description: Toxicity in athymic nu/nu mouse xenografted with human SKOV3 cells assessed as weight loss at 5 mg/kg, ip administered thrice a week for 14 days. Format: organism-based, SK-OV-3. On the set-up: dose 5 mg/kg, route intraperitoneal. The conditions noted are these: in vivo, 336 h.

What is called EC50 is the concentration needed to bring the measured effect to its halfway point. Read a low EC50 as a more potent agent.

The structures appear in SMILES notation. The source made the active and inactive calls. The rule behind the calls is not given here.

On to `Cc1ccc2oc(C(C)(C)c3ccc(S(=O)(=O)/C=C/C#N)cc3)nc2c1`, for which the Activity in series [1] turned out to be 40%; in series [2], 50%; in series [5], 10%. For the same compound, the EC50 in series [3] worked out at 3.5 µM; with A2780 [4], 2100 nM; in series [9], 7.3 µM; in series [11], 5.6 µM. Besides, the Ratio came out at 0.17 in series [6], 0.1 in the series with A2780 [7], 0.2 in series [8] and 0.09 in series [10].

With `C=CS(=O)(=O)c1ccc(C(C)(C)C)cc1`, the result (in series [12]; with HT-29) was inactive.

Consider `CC(C)(C)c1cc(S(=O)(=O)/C=C/C#N)ccc1OCC(=O)NC1CCCCC1`, for which the EC50 in [3] was found to be 3.4 µM; in the series on A2780 [4] it was 2600 nM; in series [9], 6.6 µM; in [11] it was 6.1 µM. In addition, the result in the series with A2780 [13] and with A2780 [15] was Active. For the same compound, the Ratio in series [6] is reported as 0.19; in the series with A2780 [7] it was 0.01; in series [8] it was 0.21; in [10], 0.09. In addition, the inhibition entry in the series on SK-OV-3 and in the series with A2780 [14] was “Active” throughout. The Activity entry in the series on Mus musculus [16] and in the series with Mus musculus [17] was “Non-toxic” each time.

For `CC(C)(C)c1ccc(S/C=C/C#N)cc1`, the result in the series on A2780 [13] and in the series with A2780 [15] was inactive.

Consider `C/C=C/S(=O)(=O)c1ccc(C(C)(C)C)cc1`, for which the result (in series [12]; in the series on HT-29) was inactive.

As to `CC(C)(c1ccc(S(=O)(=O)/C=C/C#N)cc1)c1nc2ccccc2o1`, the EC50 in series [3] was 3.1 µM; in the series on A2780 [4] it was 2200 nM; in [9], 6.5 µM; in series [11], 5.4 µM. Also, the result with A2780 [13] and in the series with A2780 [15] was Active. For the same compound, the Ratio was 0.17 in series [6], 0.01 with A2780 [7], 0.29 in series [8] and 0.24 in series [10]. For the same compound, the inhibition entry in the series on SK-OV-3 and in the series on A2780 [14] was “Active” in each case. Also, the Activity result in the series with Mus musculus [16] and in the series on Mus musculus [17] was “Non-toxic” throughout.

As to `CC(C)(c1ccc(S(=O)(=O)/C=C/C#N)cc1)c1nnc(-c2ccccc2)o1`, the Activity was determined as 45% in series [1], 45% in series [2] and 0% in [5]. Moreover, the EC50 in series [3] is 3.1 µM; in the series on A2780 [4], 2600 nM; in series [9], 6.2 µM; in series [11], 5.7 µM. Also, the Ratio stood at 0.25 in series [6], 0.06 in the series with A2780 [7], 0.45 in [8] and 0.24 in series [10].

Take `CN(Cc1ccccc1)C(=O)C(C)(C)c1ccc(S(=O)(=O)/C=C/C#N)cc1`: the Ratio stood at 0.5 in series [6], 0.06 in the series with A2780 [7], 0.24 in series [8] and 0.12 in series [10]. Besides, the result (in [12]; with HT-29) was Active.

For `CC(C)(C(=O)NCc1ccc(F)cc1)c1ccc(S(=O)(=O)/C=C/C#N)cc1`, the Ratio amounted to 0.6 in series [6], 0.11 in the series on A2780 [7], 0.18 in series [8] and 0.23 in series [10]. For the same compound, the result (in [12]; in the series on HT-29) was Active.
